From ChEMBL document CHEMBL1772948, “Chemistry and biology of macrolide antiparasitic agents” (J Med Chem, 2011) come the findings set out here.

pIC50: −log10 of the molar value. Converted amounts (≈) assume the structure as drawn. The source made the active and inactive calls.

Data set [1] relates to Toxoplasma gondii. Description: Antiparasitic activity against green fluorescent protein expressing […] deficient Toxoplasma gondii RH infected in HFF assessed as reduction of ycf24/UPRT genes copy number ratio at 5 uM treated for 48 hrs after 6 hrs infection followed by reinoculated into fresh HFF monolayers measured after 48 hrs by RT-PCR analysis. In kind it is functional, organism-based. The method, boiled down: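 HFF monolayers infected with RHΔhxgprt (or Clin^R-4) in 6-well plates; after 6 h medium changed and compound present 42 h; at 48 h parasites reinoculated into fresh HFF for 48 h without compound; parasites pelleted at 2,000 rpm 10 min; qPCR (94 °C 20 s, then 40 cycles 94 °C 3 s/60 °C 30 s) plastid ycf24 vs nuclear UPRT copy ratio.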

Data set [2] relates to Toxoplasma gondii. Description: Antiparasitic activity against clindamycin-resistant Toxoplasma gondii 4 infected in HFF assessed as reduction of ycf24/UPRT genes copy number ratio at 5 uM treated for 48 hrs after 6 hrs infection followed by reinoculated into fresh HFF monolayers measured after 48 hrs by RT-PCR analysis. The class given is functional, organism-based.
In data set [3] the test system is Toxoplasma gondii. Description: Antiparasitic activity against green fluorescent protein expressing […] deficient Toxoplasma gondii RH infected in HFF assessed as reduction of ycf24/UPRT genes copy number ratio at 5 uM treated for 48 hrs immediately after infection followed by reinoculated into fresh HFF monolayers measured after 48 hrs by RT-PCR analysis. The class given is functional, organism-based. The method, boiled down: (§1)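 Tachyzoites were seeded on confluent HFF in 6-well plates at 2×10^5 per well, in DMEM with 10% FBS and 1% PS at 37 °C, 5% CO2. Compound was added together with the parasite inoculum, and cultures ran 48 h. Harvested tachyzoites were reinoculated into fresh HFF without drug for a second cycle. Parasites were pelleted by centrifugation and the plastid ycf24 to nuclear UPRT copy ratio was read by qPCR (40 cycles, 94 °C 3 s / 60 °C 30 s). At least triplicate.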

In data set [4] the test system is Toxoplasma gondii. Description: Antiparasitic activity against clindamycin-resistant Toxoplasma gondii 4 infected in HFF assessed as reduction of ycf24/UPRT genes copy number ratio at 5 uM treated for 48 hrs immediately after infection followed by reinoculated into fresh HFF monolayers measured after 48 hrs by RT-PCR analysis. The class given is functional, organism-based. The method, boiled down: as §1

Data set [5] deals with Toxoplasma gondii. Kind of data set: Antiparasitic activity against green fluorescent protein expressing hwgprt deficient Toxoplasma gondii RH infected in HFF assessed as reduction of ycf24/UPRT genes copy number ratio at 0.1 uM treated for 48 hrs after 6 hrs infection followed by reinoculated into fresh HFF monolayers measured after 48 hrs by RT-PCR analysis. In kind it is functional. The method, boiled down:
(§2)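 Tachyzoites were seeded on confluent HFF monolayers in 6-well plates at 2×10^5 per well, in DMEM with 10% FBS and 1% PS at 37 °C, 5% CO2. After 6 h pre-infection, the medium was replaced with medium containing compound for 42 h. Released parasites were reinoculated into fresh HFF without drug for 48 h, collected by centrifugation, and measured by qPCR as the ratio of plastid ycf24 to nuclear UPRT copies. At least triplicate.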

The subject of data set [6] is Toxoplasma gondii. Kind of data set: Antiparasitic activity against green fluorescent protein expressing […] deficient Toxoplasma gondii RH infected in HFF assessed as reduction of ycf24/UPRT genes copy number ratio at 0.1 uM treated for 48 hrs immediately after infection followed by reinoculated into fresh HFF monolayers measured after 48 hrs by RT-PCR analysis. The class given is functional. Put shortly: as §1

Data set [7] relates to Toxoplasma gondii. Kind of data set: Antiparasitic activity against green fluorescent protein expressing […] deficient Toxoplasma gondii RH infected in HFF at 5 to 50 uM treated 6 hrs after infection measured after 48 hrs followed by reinoculated into fresh HFF monolayers measured after 48 hrs. In kind it is functional, organism-based. Put shortly: (§3)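 GFP-expressing RHΔhxgprt tachyzoites were grown on HFF on glass coverslips in 12-well plates (2×10^4/well). Compound was added either with the parasites ("0h", 48 h) or after a 6 h pre-infection and medium change ("6h", 42 h). Parasites per vacuole were counted by fluorescence microscopy in at least 50 random vacuoles per well. Three independent experiments.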

Data set [8] deals with Toxoplasma gondii. Kind of data set: Antiparasitic activity against yellow fluorescent protein expressing Toxoplasma gondii 2F-1 treated 6 hrs after infection for 42 hrs followed by reinoculated into fresh HFF monolayers measured after 48 hrs. In kind it is functional, organism-based. The method, boiled down:
(§4)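 Two-cycle protocol in HFF at 37 °C, 5% CO2, DMEM with 10% FBS. "0h": compound added with parasites, 48 h. "6h": parasites pre-incubated 6 h, uninvaded parasites removed, fresh medium with compound added, 42 h. Released tachyzoites were then harvested, purified and inoculated into fresh HFF without compound for the 2nd cycle. At least triplicate.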

Data set [9] concerns Toxoplasma gondii. Description: Antiparasitic activity against clindamycin-resistant Toxoplasma gondii 4 infected in HFF assessed as reduction of ycf24/UPRT genes copy number ratio at 10 uM treated for 48 hrs after 6 hrs infection followed by reinoculated into fresh HFF monolayers measured after 48 hrs by RT-PCR analysis. The class given is functional. The method, boiled down: as §2

The test system of data set [10] is HFF. Kind of data set: Cytotoxicity against HFF after 48 hrs by MTS assay. In kind it is cell-based. The following applies: human. Put shortly: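 Low-passage HFF seeded in 96-well plates and incubated 24h at 37 °C, then exposed to varying macrolide concentrations for 2 days; medium replaced with fresh medium plus MTS, 4h at 37 °C, absorbance 490 nm; CC50 = dose reducing viability by 50%.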
In general terms: Formazan colour is commonly taken as a measure of viable cells.

The subject of data set [11] is Toxoplasma gondii. Description: Antiparasitic activity against green fluorescent protein expressing hwgprt deficient Toxoplasma gondii RH infected in HFF assessed as reduction of ycf24/UPRT genes copy number ratio at 10 uM treated for 42 hrs starting 6 hrs after infection followed by reinoculated into fresh HFF monolayers measured after 48 hrs by RT-PCR analysis.
Data set [12] relates to Toxoplasma gondii. Kind of data set: Antiparasitic activity against green fluorescent protein expressing […] deficient Toxoplasma gondii RH infected in HFF assessed as decrease in density of parasitophorous vacuoles at 10 uM treated immediately after infection measured after 24 hrs by microscopic analysis. The class given is functional, organism-based. Put shortly: (§5)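 GFP T. gondii RHΔhxgprt in HFF, compound (10 μM) added either with the inoculum ("0h") or after 6 h pre-infection and washing ("6h"); vacuoles per microscope field scored at 24 h, at least 20 random fields from each of three experiments.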

Data set [13] concerns Toxoplasma gondii. Kind of data set: Antiparasitic activity against green fluorescent protein expressing hwgprt deficient Toxoplasma gondii RH infected in HFF assessed as reduction of ycf24/UPRT genes copy number ratio at 10 uM […] followed by reinoculated into fresh HFF monolayers measured after 48 hrs by RT-PCR analysis. In kind it is functional.
The test system of data set [14] is Toxoplasma gondii. Description: Antiparasitic activity against clindamycin-resistant Toxoplasma gondii 4 infected in HFF assessed as reduction of ycf24/UPRT genes copy number ratio at 1 uM treated for 48 hrs immediately after infection followed by reinoculated into fresh HFF monolayers measured after 48 hrs by RT-PCR analysis. In kind it is functional. The method, boiled down:
(§6)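 Tachyzoites were seeded on confluent HFF in 6-well plates at 2×10^5 per well, in DMEM with 10% FBS and 1% PS at 37 °C, 5% CO2. Harvested tachyzoites were reinoculated into fresh HFF without drug for a second cycle. Parasites were pelleted by centrifugation and the plastid ycf24 to nuclear UPRT copy ratio was read by qPCR (40 cycles, 94 °C 3 s / 60 °C 30 s). At least triplicate.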

The test system of data set [15] is Toxoplasma gondii. Kind of data set: Antiparasitic activity against green fluorescent protein expressing […] deficient Toxoplasma gondii RH infected in HFF at 5 to 50 uM treated 6 hrs after infection measured after 48 hrs. The class given is functional, organism-based. Put shortly: as §3
Data set [16] has as its system Toxoplasma gondii. Kind of data set: Antiparasitic activity against clindamycin-resistant Toxoplasma gondii 4 infected in HFF assessed as reduction of ycf24/UPRT genes copy number ratio at 1 uM treated for 48 hrs after 6 hrs infection followed by reinoculated into fresh HFF monolayers measured after 48 hrs by RT-PCR analysis. The class given is functional.
The test system of data set [17] is Toxoplasma gondii. Description: Antiparasitic activity against green fluorescent protein expressing hwgprt deficient Toxoplasma gondii RH infected in HFF at 5 to 50 uM treated immediately after infection measured after 48 hrs followed by reinoculated into fresh HFF monolayers measured after 48 hrs. The class given is functional, organism-based.
Data set [18] deals with Toxoplasma gondii. Kind of data set: Antiparasitic activity against green fluorescent protein expressing hwgprt deficient Toxoplasma gondii RH infected in HFF at 5 to 50 uM treated immediately after infection measured after 48 hrs. The class given is functional, organism-based. The method, boiled down:
as §3

Data set [19] has as its system Toxoplasma gondii. Kind of data set: Antiparasitic activity against green fluorescent protein expressing […] deficient Toxoplasma gondii RH infected in HFF assessed as decrease in density of parasitophorous vacuoles at 10 uM treated 6 hrs after infection measured after 24 hrs by microscopic analysis. The class given is functional, organism-based. Put shortly: as §5

In data set [20] the test system is Bacillus subtilis. Description: Antibacterial activity against Bacillus subtilis. The class given is functional.
Data set [21] relates to Toxoplasma gondii. Description: Antiparasitic activity against yellow fluorescent protein expressing Toxoplasma gondii 2F-1 infected in HFF treated immediately after infection measured after 48 hrs. In kind it is functional, organism-based. The following applies: 2F-1, 48 h.
Data set [22] has as its system Toxoplasma gondii. Description: Antiparasitic activity against yellow fluorescent protein expressing Toxoplasma gondii 2F-1 infected in HFF treated 6 hrs after infection measured after 48 hrs. The class given is functional, organism-based.
Data set [23] has as its system Toxoplasma gondii. Description: Antiparasitic activity against Toxoplasma gondii 2F-1 expressing yellow fluorescent protein infected in HFF after 4 days. The note with it: 2F-1, 96 h. In kind it is functional, organism-based.
Data set [24] concerns Toxoplasma gondii. Kind of data set: Antiparasitic activity against green fluorescent protein expressing hwgprt deficient Toxoplasma gondii RH infected in HFF assessed as reduction of ycf24/UPRT genes copy number ratio at 1 uM treated for 48 hrs after 6 hrs infection followed by reinoculated into fresh HFF monolayers measured after 48 hrs by RT-PCR analysis. The class given is functional.

Data set [25] deals with Toxoplasma gondii. Kind of data set: Antiparasitic activity against green fluorescent protein expressing […] deficient Toxoplasma gondii RH infected in HFF assessed as reduction of ycf24/UPRT genes copy number ratio at 1 uM treated for 48 hrs immediately after infection followed by reinoculated into fresh HFF monolayers measured after 48 hrs by RT-PCR analysis. The class given is functional. Put shortly:
as §6

Data set [26] has as its system Toxoplasma gondii. Description: Antiparasitic activity against yellow fluorescent protein expressing Toxoplasma gondii 2F-1 treated immediately after infection for 48 hrs followed by reinoculated into fresh HFF monolayers measured after 48 hrs. The class given is functional, organism-based. The note with it: 2F-1, 48 h. Put shortly: as §4
The subject of data set [27] is Toxoplasma gondii. Kind of data set: Antiparasitic activity against clindamycin-resistant Toxoplasma gondii 4 infected in HFF assessed as reduction of ycf24/UPRT genes copy number ratio at 0.1 uM treated for 48 hrs after 6 hrs infection followed by reinoculated into fresh HFF monolayers measured after 48 hrs by RT-PCR analysis. The class given is functional. Put shortly:
as §2

In data set [28] the test system is Toxoplasma gondii. Description: Antiparasitic activity against green fluorescent protein expressing […] deficient Toxoplasma gondii RH infected in HFF assessed as parasite doubling time at 5 to 50 uM treated immediately after infection measured after 48 hrs. The class given is functional. Put shortly: (§7)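 HFF were grown on glass coverslips in 12-well plates and infected with 2×10^4 GFP tachyzoites per well. Compound was added with the inoculum; the first cycle ran 48 h, and the second cycle ran in fresh HFF without drug. Parasites per vacuole were counted by fluorescence microscopy, at least 50 random vacuoles per well, to derive doubling time. Three independent experiments.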

For data set [29], the system named is Toxoplasma gondii. Kind of data set: Antiparasitic activity against green fluorescent protein expressing […] deficient Toxoplasma gondii RH assessed as parasite doubling time at 5 to 50 uM treated immediately after infection for 48 hrs followed by reinoculated into fresh HFF monolayers measured after 48 hrs. The class given is functional. Put shortly:
as §7

In data set [30] the test system is Toxoplasma gondii. Kind of data set: Antiparasitic activity against clindamycin-resistant Toxoplasma gondii 4 infected in HFF assessed as reduction of ycf24/UPRT genes copy number ratio at 0.1 uM treated for 48 hrs immediately after infection followed by reinoculated into fresh HFF monolayers measured after 48 hrs by RT-PCR analysis. In kind it is functional. The method, boiled down: as §1

The test system of data set [31] is Toxoplasma gondii. Kind of data set: Antiparasitic activity against clindamycin-resistant Toxoplasma gondii 4 infected in HFF assessed as reduction of ycf24/UPRT genes copy number ratio at 10 uM treated for 48 hrs immediately after infection followed by reinoculated into fresh HFF monolayers measured after 48 hrs by RT-PCR analysis. In kind it is functional. Put shortly: as §1

Consider SPIRAMYCIN, for which the Ratio in data set [1] was found to be 5; in data set [2], 3; in data set [3], 8; in [4], 8.
As for `CC[C@H]1OC(=O)[C@H](C)[C@@H](O[C@H]2C[C@@](C)(OC)[C@@H](O)[C@H](C)O2)[C@H](C)[C@@H](O[C@@H]2O[C@H](C)C[C@H](N(C)C)[C@H]2O)[C@](C)(O)C[C@@H](C)CN(C)[C@H](C)[C@@H](O)[C@]1(C)O` [AZITHROMYCIN], the Ratio in data set [5] came to 15; in data set [6] it was 7; in data set [9], 4; in data set [11] it was 10; in data set [13], 3; in data set [14], 8. In addition, the Ratio in data set [16] came to 3; in data set [24] it was 3; in data set [25], 7; in [27] it was 13; in data set [30], 18; in data set [31] it was 10. Moreover, the result in data set [7], in data set [15], in data set [17] and in data set [18] was Active. Moreover, the pIC50 in data set [8] was 6.22; in [21], 4.54; in data set [22] it was 4.36; in data set [23], 4.70; in data set [26], 6.22. The CC50 in data set [10] came out at 174 µM. Further, the outcome in data set [12] and in [19] was inactive. The same compound gave a minimum inhibitory concentration (MIC) in data set [20] of 0.15 µM (≈ 0.112 µg/mL). The Time was 9.5 h in data set [28] and >16 h in data set [29].

One may read the pIC50 as the IC50 on a negative log10 scale, so that one unit is a factor of ten. By CC50 is commonly meant the concentration giving 50% cytotoxicity. High values mean lower toxicity to the cells, low ones greater toxicity to the cells. As a reminder, the MIC is the smallest concentration in the dilution series that meets the test's criterion for growth inhibition.
